This is a sample that favours compounds with a hit; in the whole collection about 4% have one here.
UPR CHOP act = activators of apoptotic arm of unfolded protein response (CHOP); CHO-CHOP luciferase reporter, UPR activation, luminescence; percent of tunicamycin response over DMSO baseline; activation, % at 10 µM; hit rate 0.34% among 330,000; AID 449763;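 active = at 10 µM dose, activation of 40% or more, normalized to positive control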;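 note: 100% = tunicamycin at 10 µg/mL and 0% = DMSO alone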
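Material: CHO-CHOP cells, stable luciferase reporter of PERK-eIF2a-CHOP signalling; quantity: 500 reporter cells seeded per well; buffer or medium: F12 medium containing 10% fetal bovine serum; compound: one dose, 10 µM in 0.5% DMSO; incubation: 6 h compound treatment, 37 °C; measured by: Steady-Glo luciferase luminescence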
Exocytosis inh = blocks lytic granule exocytosis; TALL-104 LAMP-1 surface exposure, flow cytometry; cells stimulated with thapsigargin and PMA; inhibition, % at 10 µM; hit rate 0.66% among 360,000; AID 651702;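 active = inhibition above about 55%, limit read from the data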
XBP1 UPR activ = adaptive UPR (XBP1) activation | hit rate 0.33% among 330,000 | activation, % at 20 µM | AID 463104 | CHO-XBP1 luciferase reporter, IRE1-XBP1 UPR activation, luminescence; percent of tunicamycin response, DMSO as zero;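 active = versus positive control, 20 µM dose yields 30% or more activation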;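 note: 100% = tunicamycin at 10 µg/mL and 0% = DMSO only wells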
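Signal: luciferase luminescence; Assay system: CHO-XBP1 luciferase reporter cells; Amount: one thousand reporter cells per well; Dosing: 20 µM single concentration, DMSO 1%; Benchmarks: high control tunicamycin 10 µg/mL final, low control DMSO vehicle only; Schedule: 6 h compound exposure at 37 °C, 5% CO2; Evaluation: percent activation relative to tunicamycin reference.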
Mdm2-MdmX inh = human Mdm2/MdmX binding inhibition; SaOS-2 split-luciferase Mdm2/MdmX complementation, luminescence; hit rate 3% among 330,000; O15151+Q00987; AID 485346; inhibition, % at 8 µM;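 active = inhibition of at least 50% at 8 µM in the primary screen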
ABHD5 PLIN5 PPI = ABHD5-PLIN5 protein interaction inhibition | Q00G26+Q8WTS1 | Split G. princeps luciferase complementation, luminescence, 4 h | inhibition, % at 4 µM | hit rate 0.78% among 360,000 | AID 602281;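 active = inhibition above the mean inhibition across every tested compound plus 3 SD, cut at about 22% in these data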;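 note: 0% = DMSO only wells and the 100% control is not disclosed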
Target sequence (Q00G26 whole entry, looked up): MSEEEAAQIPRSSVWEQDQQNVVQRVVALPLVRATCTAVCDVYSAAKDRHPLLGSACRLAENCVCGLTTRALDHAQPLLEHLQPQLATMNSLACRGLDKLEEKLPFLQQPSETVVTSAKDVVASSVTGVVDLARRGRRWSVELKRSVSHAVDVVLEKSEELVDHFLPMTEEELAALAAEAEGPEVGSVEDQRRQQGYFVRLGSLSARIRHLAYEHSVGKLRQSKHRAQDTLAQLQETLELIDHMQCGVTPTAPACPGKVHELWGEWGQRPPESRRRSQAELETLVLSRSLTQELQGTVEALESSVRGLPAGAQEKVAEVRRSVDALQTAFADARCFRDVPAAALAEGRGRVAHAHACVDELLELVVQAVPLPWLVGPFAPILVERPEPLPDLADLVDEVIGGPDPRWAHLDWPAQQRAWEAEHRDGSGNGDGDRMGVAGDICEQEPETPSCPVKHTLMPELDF
Target sequence (Q8WTS1 whole entry, looked up): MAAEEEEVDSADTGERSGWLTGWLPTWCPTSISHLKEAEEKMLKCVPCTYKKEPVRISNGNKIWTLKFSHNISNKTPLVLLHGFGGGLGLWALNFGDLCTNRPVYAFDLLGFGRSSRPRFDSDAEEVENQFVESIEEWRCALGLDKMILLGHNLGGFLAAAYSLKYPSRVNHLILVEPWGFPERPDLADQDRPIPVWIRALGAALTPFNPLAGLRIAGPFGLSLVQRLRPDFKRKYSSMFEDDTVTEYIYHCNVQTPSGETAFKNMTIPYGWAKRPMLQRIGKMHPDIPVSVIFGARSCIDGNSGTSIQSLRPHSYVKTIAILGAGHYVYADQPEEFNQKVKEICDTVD
Mdm2-MdmX conf = confirmation of human Mdm2/MdmX interaction inhibitors. AID 489028. inhibition, % at 8 µM. Mdm2-MdmX binding, luminescent assay. shares compounds with Mdm2-MdmX inh. hit rate 55% among 10,000; in the data active = inhibition above about 40%
FLuc counter = inhibits full-length luciferase, flagging false Mdm2/MdmX hits. inhibition, % at 8 µM. hit rate 77% among 6,200. shares compounds with Mdm2-MdmX inh. SaOS-2 full-length luciferase counterscreen, luminescence;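 active = mean inhibition at 8 µM reaching about 37%, which flags the compound as non-specific, limit read from the data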;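 note: p53-null SaOS-2 cells with luciferase driven by a doxycycline-inducible promoter; compound on cells about two nights before reading with doxycycline added after day one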
* = called active by the depositor; nt = not tested or not shown.

SMILES	UPR CHOP act	Exocytosis inh	XBP1 UPR activ	Mdm2-MdmX inh	ABHD5 PLIN5 PPI	Mdm2-MdmX conf	FLuc counter
C=CCNc1nc(N)c([N+](=O)[O-])c(Nc2ccccc2OC)n1	1.3	-8.0	24.2	59.3*	7.6	18.4	nt
COc1ccc(S(=O)(=O)NNC(=S)NCCc2ccccc2)c(OC)c1	-0.1	3.3	-4.6	29.7	-4.4	nt	nt
CC(=O)CSc1ccc(-c2nc3cc(C)c(C)cc3[nH]2)cn1	-8.6	3.4	-12.8	67.8*	-1.5	66.7*	66.3*
CCC[C@@H](CN1CCC[C@H]1CN1C(N)=NC[C@@H]1Cc1ccccc1)N1C[C@@H](Cc2ccccc2)N(CCCC2CCCC2)C1=N	0.7	-4.4	-0.6	11.1	17.8	nt	nt
COc1ccc(C(=O)Nc2nc3ccccc3[nH]2)cc1	-6.8	-6.8	-14.4	56.3*	8.0	37.7	82.6*
CC(C)(C)OC(=O)NCc1ccc(NC(=O)c2nc[nH]c2C(=O)NCCNC(=O)c2[nH]cnc2C(=O)Nc2ccc(CNC(=O)OC(C)(C)C)cc2)cc1	-1.6	62.4*	0.2	74.1*	1.3	23.8	nt
COc1ccc(OC)c(/C=N/Nc2cc(C)nc(N3CCOCC3)n2)c1	0.4	33.5	-1.8	11.5	11.9	nt	nt
O=C(Nc1ccc(F)cc1)c1cc(-c2ccccn2)nc2c(Cl)cccc12	1.6	-3.9	20.2	60.0*	-0.3	46.1*	61.5*
OC(COc1ccc2c(c1)OCO2)CN1CCN(c2ccc(F)cc2)CC1 (stereo not given)	1.9	-8.1	-0.7	14.8	-3.8	nt	nt
COc1ccc2c(-c3ccc(OCCN4CCOCC4)cc3)c(-c3ccccc3OC)sc2c1	0.9	2.0	-1.7	6.9	0.2	nt	nt
CCCSc1nc2c3c(sc2c(=O)[nH]1)CC(C)(CC)OC3 (stereo not given)	2.2	-5.3	-2.5	16.5	4.4	nt	nt
Cc1nc(C(=O)Nc2ccccc2)sc1C1(C)CC(c2cccnc2)=NO1 (stereo not given)	1.3	-3.9	-0.2	-27.0	10.3	nt	nt
CC(=O)SC1CC2=CC(=O)CCC2(C)C2CCC3(C)C(CCC34CCC(=O)O4)C12 (stereo not given)	2.2	-2.9	-1.7	50.6*	-1.8	47.9*	96.4*
O=C(c1ccc([N+](=O)[O-])o1)N1CCN(c2nc3c(Cl)cccc3s2)CC1	14.5	10.5	-0.9	56.5*	7.7	42.7*	64.5*
O=C(CN1C(=O)c2ccccc2S1(=O)=O)c1cccc(Br)c1	-7.3	-3.7	-8.4	23.3	10.3	nt	nt
Cc1ccc(-n2c(C)n[nH]c2=S)cc1C	-1.3	-4.7	-2.8	-13.1	1.1	nt	nt
CC(=O)C1=C(C)NC(SCC(N)=O)=C(C#N)C1CC(C)C (stereo not given)	-2.3	-3.2	-2.0	-4.0	-6.6	nt	nt
COc1cccc(COc2ccc3ccc(=O)oc3c2)c1	4.3	-11.0	0.7	-77.2	-5.7	nt	nt
CN(C)c1ccc(C=Nc2cnn(C)c2C(N)=O)cc1	3.2	3.7	4.8	52.4*	-15.0	-1.2	nt
Cc1nn(-c2ccccc2)c(C)c1C(=O)OCC(=O)Nc1ccc(C(N)=O)cc1	nt	-2.1	nt	nt	2.5	nt	nt
O=C(Nc1ccc(-c2nc3ccccc3[nH]2)cc1)c1ccc2c(c1)OCO2	13.0	12.7	11.9	89.8*	-1.8	66.8*	28.7
CN=c1scc(-c2cccs2)n1/N=C/c1ccc(O)c(O)c1O	18.1	0.4	-6.3	-42.8	-13.0	nt	nt
Cc1cc(NC(=O)CSc2nnc(-c3ccoc3C)n2N)no1	-0.9	-3.6	1.7	-23.9	2.0	nt	nt
Cc1cccc(/C(N)=N/OC(=O)c2ccoc2C)c1	2.0	-0.1	-3.2	93.8*	-2.3	47.0*	167.4*
COc1cccc(/C=C/c2ccc3cccc(O)c3n2)c1OC	26.3	-0.8	5.0	70.1*	3.2	-95.2	nt
SMILES	UPR CHOP act	Exocytosis inh	XBP1 UPR activ	Mdm2-MdmX inh	ABHD5 PLIN5 PPI	Mdm2-MdmX conf	FLuc counter
Cc1cc(=O)oc2cc(OCc3cc4c(cc3Cl)OCO4)ccc12	7.5	0.3	21.2	89.1*	-4.3	-17.6	nt
COc1ccc(OCC(=O)Nc2ccccc2N2CCCCC2)cc1	2.6	0.4	4.0	60.8*	-16.4	76.0*	59.1*
COc1ccc(N2CCN(C(=O)c3cccc(S(=O)(=O)N4CCc5ccccc54)c3)CC2)cc1	0.0	0.5	-2.0	-7.2	7.7	nt	nt
CCn1cc(/C=C(\NC(=O)c2ccccc2OC)C(=O)N2CCN(C)CC2)c2ccccc21	-0.5	1.1	-2.9	11.1	3.1	nt	nt
Fc1ccc(C2=NOC(c3nnc(-c4ccccc4)o3)C2)cc1 (stereo not given)	-0.6	6.0	2.3	1.9	1.4	nt	nt
CC(=O)NC1CCCc2c1cnn2-c1ccc(C(C)(C)C)cc1 (stereo not given)	3.1	-7.9	-0.9	2.3	5.5	nt	nt
CC(C)c1nc(SCC(=O)Nc2ccc(N3CCOCC3)cc2)c2ccccc2n1	-0.6	-2.3	2.2	53.0*	-9.6	12.8	nt
CCOC(=O)COc1ccc(S(=O)(=O)c2ccc(OCC(=O)OCC)cc2)cc1	-2.5	-1.9	-1.5	11.3	-6.0	nt	nt
COc1ccc(/C=N\NC(=O)c2sccc2C)cc1Cn1nc(C)cc1C	1.9	-0.7	0.7	59.0*	-0.7	63.9*	73.0*
CCOC(=O)CSC1=C(C#N)C(c2ccc(C)s2)CC(=O)N1 (stereo not given)	-0.5	-2.6	1.6	61.3*	-8.7	62.0*	66.7*
Cc1onc(-c2ccccc2Cl)c1C(=O)O/N=C(\N)c1ccccc1	3.5	-2.8	-3.6	100.3*	-8.9	92.1*	112.1*
COc1ccc(CN(C(=O)CSc2nnc(-c3c[nH]c4ccccc34)o2)c2ccc(F)cc2)cc1OC	6.7	1.2	-5.2	66.1*	10.2	74.0*	70.3*
COCCN=c1scc(-c2ccco2)n1/N=C/c1ccc(O)c(O)c1O	22.6	1.7	6.2	2.2	2.1	nt	nt
